Measured values collected from several papers.
Target: Mitogen-activated protein kinase kinase kinase 6 (MAP3K6, Homo sapiens, UniProt O95382)
One construct used (O95382 1-1288): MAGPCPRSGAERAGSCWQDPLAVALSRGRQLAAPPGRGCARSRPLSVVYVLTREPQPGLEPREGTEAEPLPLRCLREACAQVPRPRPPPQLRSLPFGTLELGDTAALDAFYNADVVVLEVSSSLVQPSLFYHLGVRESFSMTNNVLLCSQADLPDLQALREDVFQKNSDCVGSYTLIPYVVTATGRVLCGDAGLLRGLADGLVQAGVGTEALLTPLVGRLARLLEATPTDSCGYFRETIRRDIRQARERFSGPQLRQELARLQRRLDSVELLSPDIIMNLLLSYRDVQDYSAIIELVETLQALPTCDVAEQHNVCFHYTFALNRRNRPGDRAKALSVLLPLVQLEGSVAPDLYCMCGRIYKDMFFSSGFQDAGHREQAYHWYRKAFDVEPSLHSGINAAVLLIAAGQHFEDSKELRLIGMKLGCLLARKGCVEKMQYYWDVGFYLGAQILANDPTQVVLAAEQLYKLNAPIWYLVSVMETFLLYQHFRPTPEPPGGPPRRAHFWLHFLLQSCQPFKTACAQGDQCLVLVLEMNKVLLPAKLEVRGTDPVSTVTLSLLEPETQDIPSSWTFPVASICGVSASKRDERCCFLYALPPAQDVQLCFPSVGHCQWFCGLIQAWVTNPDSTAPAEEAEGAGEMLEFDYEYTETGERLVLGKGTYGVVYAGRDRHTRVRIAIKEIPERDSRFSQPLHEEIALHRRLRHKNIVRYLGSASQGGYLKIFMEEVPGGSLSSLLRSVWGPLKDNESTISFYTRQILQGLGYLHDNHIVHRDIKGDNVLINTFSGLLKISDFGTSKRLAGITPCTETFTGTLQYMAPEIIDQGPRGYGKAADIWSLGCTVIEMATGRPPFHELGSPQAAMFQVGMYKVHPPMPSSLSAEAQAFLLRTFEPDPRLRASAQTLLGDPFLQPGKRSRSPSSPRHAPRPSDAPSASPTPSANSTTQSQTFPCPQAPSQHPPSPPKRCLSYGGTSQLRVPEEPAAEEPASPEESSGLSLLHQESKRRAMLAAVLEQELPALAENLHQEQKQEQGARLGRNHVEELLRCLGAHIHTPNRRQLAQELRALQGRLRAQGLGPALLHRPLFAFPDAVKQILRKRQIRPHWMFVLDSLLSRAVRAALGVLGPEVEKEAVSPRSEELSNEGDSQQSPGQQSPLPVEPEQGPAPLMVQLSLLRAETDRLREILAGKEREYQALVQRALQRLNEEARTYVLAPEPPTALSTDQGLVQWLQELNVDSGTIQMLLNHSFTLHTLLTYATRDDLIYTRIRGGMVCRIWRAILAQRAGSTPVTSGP

| Compound | read-out | technique | tested at | remaining binding [%] |
| --- | --- | --- | --- | --- |
| CN([C@@H]1CCc2c(CC(=O)O)c3cc(S(C)(=O)=O)ccc3n2C1)S(=O)(=O)c1ccc(F)cc1 | cell-free assay | competition with immobilised ligand | 1 µM | 89 |
| O=C(Nc1c[nH]nc1C(=O)NC1CCNCC1)c1cc(F)cc(F)c1 | binding | competition with immobilised ligand | 1 µM | 84 |
| CNC(=O)[C@@H]1CC[C@@H](n2c(-c3ccc4cnccc4c3)nc3ccc(C(=O)NCc4cccc(C(N)=O)c4)cc32)C1 | binding | competition with immobilised ligand | 1 µM | 100 |
| FC(F)(F)Oc1cccc(-c2cnc3ccc(-c4ccncc4)nn23)c1 | cell-free assay | competition with immobilised ligand | 5 µM | 96 |
| C=CC(=O)N1CCC(C(=O)NCC(=O)N2CCN(c3nc(-c4cnc(N)nc4C(F)F)nc(N4CCOCC4)n3)CC2)CC1 | binding | competition with immobilised ligand | 1 µM | 100 |
| CSc1cccnc1N1CCN(Cc2nc3ccccc3[nH]2)CC1 | cell-free assay | competition with immobilised ligand | 1 µM | 92 |
| O=C(NCCCN1CCOCC1)c1ccc(Nc2ncc(Cl)c(-c3ccc(Cl)s3)n2)cc1 | binding | competition with immobilised ligand | 1 µM | 83 |
| c1cnn2ncc(-c3ccnc(N4CCC45COC5)n3)c2c1 | binding |  | 1 µM | 61 |
| COc1ncc2cc3ccccc3nc2c1C#N | cell-free assay | competition with immobilised ligand | 5 µM | 100 |
| O=C(c1ccc(Nc2ncc(Cl)c(-c3cc4ccccc4s3)n2)cc1)N1CCC(N2CCCC2)CC1 | binding | competition with immobilised ligand | 1 µM | 80 |
| CN(C)c1nccc(-c2cnn3ncccc23)n1 | binding |  | 1 µM | 74 |
| Cc1cc(C)c(-n2ccn3nc(-c4cccnc4)cc23)cc1NC(=O)c1cc(C#N)cc(S(F)(F)(F)(F)F)c1 | cell-free assay | competition with immobilised ligand | 0.1 µM | 100 |
| CN(C)c1ncc(F)c(-c2cnn3ncccc23)n1 | binding |  | 1 µM | 97 |
| CCS(=O)(=O)c1cc2cc(C[C@@](O)(CC(C)(C)c3ccc(F)cc3C(N)=O)C(F)(F)F)[nH]c2cn1 | cell-free assay | competition with immobilised ligand | 1 µM | 100 |
| C[C@@H](c1ccc(-n2cnc3c(N)ncnc32)cc1)N1CCc2nn(C)c(Cc3ccccc3)c2C1=O | binding | competition with immobilised ligand | 0.1 µM | 67 |
| CCOCCn1cc(C(=O)Nc2ccc(-n3nc(-c4cccnc4)cc3C(F)(F)F)cn2)ccc1=O | cell-free assay | competition with immobilised ligand | 1 µM | 86 |
| C[C@H]1CCN(c2nccc(-c3cnn4ncccc34)n2)C1 | binding |  | 1 µM | 57 |
| O=C(c1ccc(Nc2ncc(Cl)c(-c3ccc(Cl)s3)n2)cc1)N1CCC(N2CCCC2)CC1 | binding | competition with immobilised ligand | 1 µM | 66 |
| F[C@@H]1CCN(c2nccc(-c3cnn4ncccc34)n2)C1 | binding |  | 1 µM | 76 |
| COc1cnc(Nc2cccc(S(N)(=O)=O)c2)nc1N1CCN(c2ccccc2)CC1 | binding | competition with immobilised ligand | 1 µM | 93 |
| N[C@H]1CCN(c2nccc(-c3cnn4ncccc34)n2)C1 | binding |  | 1 µM | 82 |
| CS(=O)(=O)N1CCCC(NC(=O)[C@H](CCC2CCCCC2)NC(=O)c2ccc(CNC(=O)c3cnc4ccccn34)cc2)C1 (stereo partly shown) | cell-free assay | competition with immobilised ligand | 0.1 µM | 100 |
